Key:
Rattus norvegicus [1] = experiment: Compound was evaluated in experiment 1 for High density lipoproteins at 3.0 (mg/kg) dose; assay type: functional
How it was run: (§1)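 Chronic model in male Sprague-Dawley rats (200-225 g). Rats were fed chow with peanut oil 5.5%, cholesterol 1.5% and cholic acid ad libitum for 2 weeks. Test article was given by gavage once daily (morning) in the second week, as a CMC/Tween aqueous suspension. Blood was taken by cardiac puncture under ether 24 h after the last dose. Plasma total, HDL and nonHDL cholesterol were measured with an Abbott VP analyzer using dextran sulfate precipitation, reported as mg/dL and % change from control. Controls were cholesterol-fed rats and rats switched to chow in week 2.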

Rattus norvegicus [2] = experiment: Compound was evaluated in experiment 1 for change in non High density lipoprotein at the doses at 1.0 (mg/kg) dose; assay type: functional; how it was run: as §1
Rattus norvegicus [3] = experiment: Compound was evaluated in experiment 1 for Change in total cholesterol at 10 (mg/kg) dose; assay type: functional; how it was run: as §1
Rattus norvegicus [4] = experiment: Compound was evaluated in experiment 1 for non High density lipoproteins at 3.0(mg/kg) dose; assay type: functional; how it was run: as §1
[5] = Solubility at, pH 7.4; assay type: physicochemical; details: buffer, read-out: S
Rattus norvegicus [6] = experiment: Compound was evaluated in experiment 1 for non High density lipoproteins at 10 (mg/kg) dose; assay type: functional; how it was run: as §1
Rattus norvegicus [7] = experiment: Compound was evaluated in experiment 1 for change in non High density lipoprotein at the doses at 10 (mg/kg) dose; assay type: functional; how it was run: as §1
Rattus norvegicus [8] = experiment: Compound was evaluated in experiment 1 for Change in High density lipoproteins at 3.0 (mg/kg) dose; assay type: functional; how it was run: as §1
Rattus norvegicus [9] = experiment: Compound was evaluated in experiment 1 for High density lipoproteins at 10 (mg/kg) dose; assay type: functional; how it was run: as §1
Rattus norvegicus [10] = experiment: Compound was evaluated in experiment 1 for Total cholesterol at 3.0 (mg/kg) dose; assay type: functional; parameters: unit not given beside the values; how it was run: as §1
[11] = Solubility at, pH 4.0; assay type: physicochemical; details: buffer, read-out: S
Rattus norvegicus [12] = experiment: Compound was evaluated in experiment 2 for High density lipoproteins at 30 (mg/kg) dose; assay type: functional; how it was run: as §1
Rattus norvegicus [13] = experiment: Compound was evaluated in experiment 1 for Total cholesterol at 0.3 (mg/kg) dose; assay type: functional; parameters: unit not given beside the values; how it was run: as §1
Rattus norvegicus [14] = experiment: Compound was evaluated in experiment 2 for change in non High density lipoprotein at the doses at 30 (mg/kg) dose; assay type: functional
How it was run: (§2)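 Male Sprague-Dawley rats (200-225 g) were fed chow with peanut oil (5.5%), cholesterol (1.5%) and cholic acid (0.5%) ad libitum for 2 weeks. During week 2 they were gavaged daily each morning with compound in aqueous CMC/Tween suspension. Controls were fed the cholesterol diet for 2 weeks, or switched to chow for week 2. Rats were bled by cardiac puncture under ether 24 h post-dose. Plasma HDL-C was measured after dextran sulfate precipitation, along with nonHDL-C. Values are given in mg/dL and as % change from control.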

Rattus norvegicus [15] = experiment: Compound was evaluated in experiment 1 for change in non High density lipoprotein at the doses at 3.0 (mg/kg) dose; assay type: functional; how it was run: as §1
Rattus norvegicus [16] = experiment: Compound was evaluated in experiment 1 for Change in High density lipoproteins at 0.3 (mg/kg) dose; assay type: functional; how it was run: as §1
Rattus norvegicus [17] = experiment: Compound was evaluated in experiment 1 for Change in High density lipoproteins at 10 (mg/kg) dose; assay type: functional; how it was run: as §1
[18] = Solubility at, 0.1 N HCl; assay type: physicochemical; details: read-out: S
Rattus norvegicus [19] = experiment: Compound was evaluated in experiment 2 for Change in High density lipoproteins at 30 (mg/kg) dose; assay type: functional; how it was run: as §1
Rattus norvegicus [20] = experiment: Compound was evaluated in experiment 1 for High density lipoproteins at 1.0 (mg/kg) dose; assay type: functional; how it was run: as §1
Rattus norvegicus [21] = experiment: Compound was evaluated in experiment 1 for Change in total cholesterol at 0.3 (mg/kg) dose; assay type: functional; how it was run: as §1
Rattus norvegicus [22] = experiment: Compound was evaluated in experiment 1 for change in non High density lipoprotein at the doses at 0.3 (mg/kg) dose; assay type: functional; how it was run: as §1
Rattus norvegicus [23] = experiment: Compound was evaluated in experiment 1 for Change in High density lipoproteins at 1.0 (mg/kg) dose; assay type: functional; how it was run: as §1
Rattus norvegicus [24] = experiment: Compound was evaluated in experiment 2 for Change in total cholesterol at 30 (mg/kg) dose; assay type: functional; how it was run: as §1
Rattus norvegicus [25] = experiment: Compound was evaluated in experiment 1 for Change in total cholesterol at 3.0 (mg/kg) dose; assay type: functional; how it was run: as §1
Rattus norvegicus [26] = experiment: Compound was evaluated in experiment 2 for non High density lipoproteins at 30 (mg/kg) dose; assay type: functional; how it was run: as §2
Rattus norvegicus [27] = experiment: Compound was evaluated in experiment 1 for Total cholesterol at 10 (mg/kg) dose; assay type: functional; parameters: unit not given beside the values; how it was run: as §1
Rattus norvegicus [28] = experiment: Compound was evaluated in experiment 1 for High density lipoproteins at 0.3 (mg/kg) dose; assay type: functional; how it was run: as §1
Rattus norvegicus [29] = species on record: Rattus norvegicus; experiment: Percent change in total cholesterol in peanut oil (5.5%)-, cholic acid (0.3%)-, Cholesterol (1.5%)-fed rats after a single dose.; assay type: functional
How it was run: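 Male Sprague-Dawley rats (200-225 g), n=5-7/group, given a single oral dose at 4 p.m. as a suspension in 1.5% CMC/0.2% Tween-20 in water (50 mg/kg); controls received vehicle alone. The rats then had free access to chow with peanut oil, cholesterol and cholic acid. At 8 a.m. next day they were bled by cardiac puncture under ether, and serum total cholesterol was measured as % change versus controls (unpaired two-tailed t-test).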

Rattus norvegicus [30] = experiment: Compound was evaluated in experiment 2 for Total cholesterol at 30 (mg/kg) dose; assay type: functional; how it was run: as §1
Rattus norvegicus [31] = experiment: Compound was evaluated in experiment 1 for non High density lipoproteins at 0.3 (mg/kg) dose; assay type: functional; how it was run: as §1
Rattus norvegicus [32] = experiment: Compound was evaluated in experiment 1 for non High density lipoproteins at 1.0 (mg/kg) dose; assay type: functional; how it was run: as §1
Rattus norvegicus [33] = experiment: Compound was evaluated in experiment 1 for Change in total cholesterol at 1.0 (mg/kg) dose; assay type: functional; how it was run: as §1
Rattus norvegicus [34] = experiment: Compound was evaluated in experiment 1 for Total cholesterol at 1.0 (mg/kg) dose; assay type: functional; parameters: unit not given beside the values; how it was run: as §1
Rattus norvegicus [35] = experiment: Compound was evaluated in experiment 2 for Change in total cholesterol at 1 (mg/kg) dose; N/C denotes 'No change'; assay type: functional, organism-based; how it was run: as §1
Rattus norvegicus [36] = experiment: Compound was evaluated in experiment 2 for change in non High density lipoprotein at the doses at 1 (mg/kg) dose; assay type: functional, organism-based; how it was run: as §1

In the case of `CC(C)c1cccc(C(C)C)c1NC(=O)NCC1(c2ccc(N(C)C)cc2)CCCC1.Cl` [NEVANIMIBE HYDROCHLORIDE], the HDL-C (Rattus norvegicus [1]) is reported as 16, the “Change non HDL-C” value (Rattus norvegicus [2]) is reported as -32% and the “Change TC” value (Rattus norvegicus [3]) is reported as -64%. The Non-HDL-C (Rattus norvegicus [4]) was 235, the solubility [5] was under 50 µg/mL and the Non-HDL-C (Rattus norvegicus [6]) was 84. For the same compound, the “Change non HDL-C” value (Rattus norvegicus [7]) was -72%, the “Change HDL -C” value (Rattus norvegicus [8]) was 38% and the HDL-C (Rattus norvegicus [9]) was 31. It also gave a TC (Rattus norvegicus [10]) of 251, a solubility [11] of 1330 µg/mL and an HDL-C (Rattus norvegicus [12]) of 36. For the same compound, the TC (Rattus norvegicus [13]) was 252, the “Change non HDL-C” value (Rattus norvegicus [14]) was -80% and the “Change non HDL-C” value (Rattus norvegicus [15]) was -23%. For the same compound, the “Change HDL -C” value (Rattus norvegicus [16]) was 44%, the “Change HDL -C” value (Rattus norvegicus [17]) was 167% and the solubility [18] was 6400 µg/mL. For the same compound, the “Change HDL -C” value (Rattus norvegicus [19]) was 177%, the HDL-C (Rattus norvegicus [20]) was 15 and the “Change TC” value (Rattus norvegicus [21]) was -20%. For the same compound, the “Change non HDL-C” value (Rattus norvegicus [22]) was -22%, the “Change HDL -C” value (Rattus norvegicus [23]) was 32% and the “Change TC” value (Rattus norvegicus [24]) was -69%. For the same compound, the “Change TC” value (Rattus norvegicus [25]) was -20%, the Non-HDL-C (Rattus norvegicus [26]) was 56 and the TC (Rattus norvegicus [27]) was 115. For the same compound, the HDL-C (Rattus norvegicus [28]) was 17, the “Delta TC” value (Rattus norvegicus [29]) was -77% and the TC (Rattus norvegicus [30]) was 91. For the same compound, the Non-HDL-C (Rattus norvegicus [31]) was 235, the Non-HDL-C (Rattus norvegicus [32]) was 206 and the “Change TC” value (Rattus norvegicus [33]) was -29%. For the same compound, the TC (Rattus norvegicus [34]) was 222.

For `CC(C)c1cccc(C(C)C)c1NC(=O)NCC1(c2cccc(CN(C)C)c2)CCCC1`, the “Change TC” value (Rattus norvegicus [35]) was “No change” and the “Change non HDL-C” value (Rattus norvegicus [36]) was “No change”.

From ChEMBL document CHEMBL1127826, “Inhibitors of acyl-CoA:cholesterol acyltransferase (ACAT). 7. Development of a series of substituted N-phenyl-N'-[(1-phenylcyclopentyl)methyl]ureas with enhanced hypocholesterolemic activity” (J Med Chem, 1994)
